According to ChEMBL document CHEMBL1126114, “A novel orally active inhibitor of IL-1 generation: synthesis and structure-activity relationships of 3-(4-hydroxy-1-naphthalenyl)-2-propenoic acid derivatives” (J Med Chem, 1992):
Values joined by “and” are separate entries in the source; they are usually repeats but may differ in a detail not shown here. Equal values may be shown once.

How the values were obtained:
Format in all cases: functional
[1] = species on record: Homo sapiens; test: In vitro inhibitory activity against IL-1 generation by using human monocyte
Procedure, shortened: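 Healthy-donor peripheral mononuclear cells, adhered 1.5 h in RPMI 1640 with 10% heat-inactivated autologous serum. Adherent monocytes then stimulated with LPS 1 μg/mL for 16–18 h in 1% autologous serum with 0.1% ethanol, ± drug. Extra- plus intracellular IL-1 read by LAF assay against a recombinant human IL-1β curve. IC50 by least squares; mean of ≥2 experiments.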

[2] = system: Rattus norvegicus; test: In vivo percent inhibition of IL-1 generation in rat CMC-LPS air pouch model at 100 uM concentration (local administration)
Procedure, shortened: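 Rat air pouch: 10 mL air s.c. into the dorsum, 2% CMC-Na in saline 24 h later, then LPS 5 ng 24 h after CMC. Compound given locally in 5% EtOH-RPMI with 30% autologous serum, 100 μM final in exudate, at 30 min before and just before LPS. Exudate IL-1 (extra- plus intracellular) read by LAF at 4 h. n=5; % inhibition ± SEM.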

[3] = species on record: Rattus norvegicus; test: In vitro inhibitory activity against IL-1 generation by using rat exudated macrophages
Procedure, shortened: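 Fisher rat peritoneal exudate cells collected 4 days after i.p. 2.5% glycogen. Cells adhered 1.5 h at 37 °C in 1% normal rat serum. Adherent macrophages stimulated with LPS 1 ng/mL for 4 h ± compound. Intracellular IL-1 read by LAF assay against a recombinant human IL-1α curve. IC50 by least squares; mean of duplicates.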

[4] = system: Rattus norvegicus; test: Compound was evaluated in vivo for the percent inhibition of IL-1 generation in rat CMC-LPS air pouch model at 200 mg/Kg concentration (oral administration)
Procedure, shortened: (§1)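 Rat CMC-LPS air pouch: air s.c., 2% CMC-Na 24 h later, LPS 5 ng 24 h after that. Compound given orally in 0.5% methyl cellulose 2 h before LPS. Exudate collected at 4 h; IL-1 (extra- plus intracellular) read by LAF assay against a recombinant human IL-1α curve.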

[5] = system: Rattus norvegicus; test: Compound was evaluated in vivo for the percent inhibition of IL-1 generation in rat CMC-LPS air pouch model at 50 mg/Kg concentration (oral administration); procedure, shortened: as §1

Compound	IC50 [1]	Inhibition [2]	IC50 [3]	inhibition in vivo at 200 mg/kg [4]	inhibition in vivo at 50 mg/kg [5]
CCc1c(OC)c(O)c2c(CC)cccc2c1/C=C/C(=O)O	> 10000 nM	<25%	–	–	–
COc1cc(/C=C(\C)C(=O)O)c2cccc(C(C)C)c2c1O	< 1000 nM	70%	1000 nM	< 25%	–
CCCc1cccc2c(/C=C(\C)C(=O)O)cc(OC)c(O)c12	–	91%	–	67%	< 25%
CCc1cccc2c(/C=C(\Cc3cccs3)C(=O)O)cc(OC)c(O)c12	–	44%	6500 nM	–	–
COc1cc(/C=C/C(=O)O)c2cccc(C)c2c1O	2500 nM	<25%	< 1000 nM	–	–
CCc1cccc2c(/C=C/C(=O)O)cc(OCCOC)c(O)c12	> 10000 nM	34%	3500 nM	–	–
CCOc1cc(/C=C/C(=O)O)c2cccc(CC)c2c1O	–	75%	1400 nM	–	–
CCc1cccc2c(/C=C(/C(=O)O)c3ccccc3)cc(OC)c(O)c12	–	42%	2500 nM	< 25%	–
COc1cc(/C=C/C(=O)O)c2ccccc2c1O	1900 nM	<25%	1400 nM	–	–
CCc1cccc2c(/C(C)=C\C(=O)O)cc(OC)c(O)c12	–	<25%	> 10000 nM	–	–
COCCCc1cccc2c(/C=C/C(=O)O)cc(OC)c(O)c12	–	<25%	6300 nM	–	–
CCc1cccc2c(/C=C(\C)C(=O)O)cc(OC)c(O)c12	–	85%	–	36%	–
CCCCCOc1cc(/C=C/C(=O)O)c2cccc(CC)c2c1O	5300 nM	33%	2500 nM	–	–
COc1cc(/C=C/C(=O)O)c2cccc(C(C)C)c2c1O	1400 nM	73%	1000 nM	< 25%	–
CCc1cccc2c(/C=C(\Cc3ccccc3)C(=O)O)cc(OC)c(O)c12	–	79%	2300 nM	< 25%	–
CC/C(=C/c1cc(OC)c(O)c2c(CC)cccc12)C(=O)O	–	90% and 71%	2100 nM	–	43%

Compound	IC50 [1]	Inhibition [2]	IC50 [3]	inhibition in vivo at 200 mg/kg [4]	inhibition in vivo at 50 mg/kg [5]
CCCC/C(=C\C(=O)O)c1cc(OC)c(O)c2c(CC)cccc12	5800 nM	52%	> 10000 nM	–	–
CCCc1cccc2c(/C=C(\CC)C(=O)O)cc(OC)c(O)c12	3700 nM	91%	< 1000 nM	62%	–
CCCc1cccc2c(/C=C(/Cc3ccccc3)C(=O)O)cc(OC)c(O)c12	–	91%	1600 nM	51%	–
CCc1ccc2c(O)c(OC)cc(/C=C/C(=O)O)c2c1	3900 nM	<25%	4000 nM	–	–
CC/C(=C\c1cc(OC)c(O)c2c(CC)cccc12)C(=O)O	–	72%	1400 nM	41%	–
CCc1cccc2c(O)c(OC)cc(/C=C/C(=O)O)c12	1800 nM	26%	5500 nM	–	–
CCc1c(OC)c(O)c2ccccc2c1/C=C/C(=O)O	> 10000 nM	<25%	> 10000 nM	–	–
CCc1cccc2c(/C=C/C(=O)O)cc(OCc3ccccc3)c(O)c12	6700 nM	39%	1900 nM	–	–
CCCc1cccc2c(/C=C/C(=O)O)cc(OC)c(O)c12	2300 nM	91%	< 1000 nM	32%	< 25%
CCc1cccc2c(/C=C/C(=O)O)cc(OC)c(O)c12	2400 nM	88%	1500 nM	< 25%	–
CCCc1cccc2c(/C=C(/CC)C(=O)O)cc(OC)c(O)c12	< 1000 nM	90% and 78%	< 1000 nM	–	47%
COc1cc(/C=C(/C)C(=O)O)c2cccc(C(C)C)c2c1O	2100 nM	87% and 79%	1400 nM	–	29%
CCCc1cccc2c(/C=C(/C)C(=O)O)cc(OC)c(O)c12	–	87% and 86%	–	–	33%
CCc1cccc2c(/C=C(/Cc3ccccc3)C(=O)O)cc(OC)c(O)c12	–	–	2100 nM	–	< 25%
CCc1cccc2c(/C(C)=C/C(=O)O)cc(OC)c(O)c12	–	<25%	> 10000 nM	–	–
CCc1ccc2c(/C=C/C(=O)O)cc(OC)c(O)c2c1	4000 nM	<25%	4100 nM	–	–
